The values below come from PubChem BioAssay.

The nature of assay [1]: hit retest on RPL19A-GFP reporter strain – cell-based, S. cerevisiae, flow cytometry, cherry picks, mother/daughter gates, confirmation (AID 2270;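 active means GFP response below 50% of the DMSO control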). The following applies: 3 h, at 10 µM, stronger effect = lower value, 100 = same GFP as DMSO wells.
Assay [2] can be described thus: yeast TOR pathway reporter LAP4-GFP change – cell-based, cherry picks, flow cytometry, mother/daughter gates, confirmation (AID 2271;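 active means GFP response above 150% of the DMSO control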;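 further: ratio of sample to DMSO plate mean so 100% equals DMSO level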). The following applies: S. cerevisiae LAP4-GFP strain, 3 h, at 10 µM, stronger effect = higher value, 100 means same as DMSO control. The essentials: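 Test system: GFP-fusion yeast strain. Medium: synthetic complete (SC) yeast growth medium. Timing: 3 h treatment at 30 °C with rotation. Measured by: GFP by flow cytometry. Control set: positive rapamycin (400 ng/mL), negative DMSO.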
A general note: A flow cytometer gives signals particle by particle.

Assay [3] in a line: TOR pathway reporter MEP2-GFP, retest of hits – S. cerevisiae, flow cytometry GFP, cherry picks, confirmation (AID 2272;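 active means GFP response above 150% of the DMSO control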;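 further: ratio of well signal to plate DMSO mean so 100% equals DMSO level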). The note with it: S. cerevisiae MEP2-GFP strain, 3 h, at 10 µM, stronger effect = higher value.
Assay [4] in a line: yeast AGP1-GFP fluorescence change, single-dose – cell-based, flow cytometry, S. cerevisiae, cherry picks, confirmation (AID 2273).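 Further: median GFP channel fluorescence over the whole cell population gate.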 The following applies: S. cerevisiae AGP1-GFP strain, 3 h, at 10 µM.
The nature of assay [5]: TOR pathway CIT2 reporter hit retest – S. cerevisiae, GFP fusion, cherry picks, mother/daughter gates, confirmation (AID 2274). The note with it: S. cerevisiae CIT2-GFP strain, flow cytometry, 3 h, at 10 µM, stronger effect = higher value.
Setting [6] is: measured here: daughter cell gate.
Where [7] appears, read: measured here: mother cell gate.
Where [8] appears, read: measured here: daughter cell gate response.
The mark [9] stands for this setting: measured here: mother cell gate response.

Structures are written as SMILES. The source made the active and inactive calls.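 How the source made its calls, unless noted: active means GFP response above 150% of the DMSO level; inconclusive means fewer than 70 events counted for a yeast strain; inactive means the rest.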

In the case of `CCOC(=O)C1(Cc2ccccc2Cl)CCN(C(=O)CCn2ccnc2C)CC1`, the GFP response vs DMSO is 96.6% (inactive) in assay [1], 97.3% in assay [1] (setting [6]), 97.2% in assay [1] (setting [7]) and 99.5% (inactive) in assay [3]. For the same molecule, the GFP response relative to DMSO in assay [2] is 101% (inactive); in assay [2] (setting [8]), 104%; in assay [2] (setting [9]), 99.5%. The GFP response, % of DMSO in assay [4] is 100% (inactive); in assay [5], 97.8% (inactive); in assay [5] (setting [6]), 98.3%; in assay [5] (setting [7]) it was 98%.

In the case of `CC1CCN(S(=O)(=O)c2cccc(C(=O)Nc3nccs3)c2)CC1`, the GFP response vs DMSO in assay [1] is 101% (inactive); in assay [1] (setting [6]), 101%; in assay [1] (setting [7]) it was 101%; in assay [3], 100% (inactive). Besides, the GFP response relative to DMSO in assay [2] was 92.6% (inactive); in assay [2] (setting [8]), 95.6%; in assay [2] (setting [9]), 93.1%. The GFP response, % of DMSO in assay [4] is 95.4% (inactive); in assay [5] it was 107% (inactive); in assay [5] (setting [6]) it was 105%; in assay [5] (setting [7]), 105%.

As for `O=C(COc1ccccc1)N1CCN(c2ncnc3c2cnn3-c2ccccc2)CC1`, the GFP response vs DMSO in assay [1] was 98.7% (inactive); in assay [1] (setting [6]), 98.4%; in assay [1] (setting [7]) it was 98.6%; in assay [3], 101% (inactive). The results for the GFP response relative to DMSO in assay [2], in assay [2] (setting [8]) and in assay [2] (setting [9]) were 104% (inactive), 102% and 105%, respectively. In addition, the GFP response, % of DMSO was 97.3% (inactive) in assay [4], 98.6% (inactive) in assay [5], 103% in assay [5] (setting [6]) and 98.2% in assay [5] (setting [7]).

As for `O=[N+]([O-])c1ccc(S(=O)(=O)c2cccc(C(F)(F)F)c2)nc1`, the GFP response vs DMSO in assay [1] was 81.9% (inactive); in assay [1] (setting [6]), 92.5%; in assay [1] (setting [7]), 75%; in assay [3] it was 157% (inactive). Besides, the GFP response relative to DMSO is 240% (active) in assay [2], 180% in assay [2] (setting [8]) and 221% in assay [2] (setting [9]). The GFP response, % of DMSO was 122% (inactive) in assay [4], 128% (inactive) in assay [5], 149% in assay [5] (setting [6]) and 110% in assay [5] (setting [7]).

For the molecule `COCCn1c(=N)c(C(=O)NCc2ccco2)cc2c(=O)n3ccccc3nc21`, the GFP response vs DMSO in assay [1] was 100% (inactive); in assay [1] (setting [6]), 95.3%; in assay [1] (setting [7]), 93.5%; in assay [3] it was 95.2% (inactive). The GFP response relative to DMSO in assay [2] was 96.5% (inactive); in assay [2] (setting [8]), 96%; in assay [2] (setting [9]), 86.3%. Also, the GFP response, % of DMSO is 102% (inactive) in assay [4], 100% (inactive) in assay [5], 97.6% in assay [5] (setting [6]) and 97.1% in assay [5] (setting [7]).

Regarding `COc1ccc(C2CC(c3ccccc3)=NN2S(=O)(=O)c2ccccc2)c(OC)c1` (configuration not stated), the GFP response vs DMSO was 99.2% (inactive) in assay [1], 99.8% in assay [1] (setting [6]), 99.1% in assay [1] (setting [7]) and 99% (inactive) in assay [3]. Also, the GFP response relative to DMSO is 99.5% (inactive) in assay [2], 102% in assay [2] (setting [8]) and 99.4% in assay [2] (setting [9]). The GFP response, % of DMSO in assay [4] is 103% (inactive); in assay [5], 106% (inactive); in assay [5] (setting [6]), 108%; in assay [5] (setting [7]), 104%.

Turning to `CCn1c(=O)c(C(=O)Nc2ccsc2C(=O)OC)c(O)c2ccccc21`, the GFP response vs DMSO is 103% (inactive) in assay [1], 101% in assay [1] (setting [6]), 103% in assay [1] (setting [7]) and 96.8% (inactive) in assay [3]. The GFP response relative to DMSO is 93.1% (inactive) in assay [2], 92.6% in assay [2] (setting [8]) and 94.1% in assay [2] (setting [9]). The GFP response, % of DMSO is 103% (inactive) in assay [4], 100% (inactive) in assay [5], 99.2% in assay [5] (setting [6]) and 101% in assay [5] (setting [7]).

In the case of `CCCC(=O)Nc1ccc(C(=O)/C=C/c2ccc(SC)cc2)cc1`, the GFP response vs DMSO is 99.5% (inactive) in assay [1], 98.1% in assay [1] (setting [6]), 99.2% in assay [1] (setting [7]) and 102% (inactive) in assay [3]. The GFP response relative to DMSO in assay [2] is 105% (inactive); in assay [2] (setting [8]) it was 103%; in assay [2] (setting [9]), 105%. Also, the GFP response, % of DMSO in assay [4] is 97.2% (inactive); in assay [5] it was 95.2% (inactive); in assay [5] (setting [6]) it was 94.8%; in assay [5] (setting [7]), 93.4%.

Consider `NS(=O)(=O)c1ccc(Sc2ccccn2)c([N+](=O)[O-])c1`, for which the GFP response vs DMSO in assay [1] is 97.4% (inactive); in assay [1] (setting [6]), 98.6%; in assay [1] (setting [7]) it was 98.5%; in assay [3] it was 100% (inactive). Also, the GFP response relative to DMSO is 97.9% (inactive) in assay [2], 99.2% in assay [2] (setting [8]) and 98.3% in assay [2] (setting [9]). Besides, the GFP response, % of DMSO in assay [4] is 101% (inactive); in assay [5], 98.3% (inactive); in assay [5] (setting [6]) it was 101%; in assay [5] (setting [7]) it was 98.5%.

Take `Cc1ccc(/C(N)=N/OC(=O)c2ccc(F)cc2)cc1`: the GFP response vs DMSO in assay [1] was 102% (inactive); in assay [1] (setting [6]) it was 102%; in assay [1] (setting [7]), 99.2%; in assay [3], 108% (inactive). Besides, the GFP response relative to DMSO in assay [2] is 128% (inactive); in assay [2] (setting [8]), 111%; in assay [2] (setting [9]) it was 129%. For the same molecule, the GFP response, % of DMSO in assay [4] was 76.8% (inactive); in assay [5], 134% (inactive); in assay [5] (setting [6]) it was 121%; in assay [5] (setting [7]), 133%.

On to `O=[N+]([O-])c1cnc(Sc2ccncn2)s1`, for which the GFP response vs DMSO was 102% (inactive) in assay [1], 105% in assay [1] (setting [6]), 99.2% in assay [1] (setting [7]) and 141% (inactive) in assay [3]. Further, the GFP response relative to DMSO in assay [2] was 166% (active); in assay [2] (setting [8]), 148%; in assay [2] (setting [9]), 182%. The GFP response, % of DMSO in assay [4] was 111% (inactive); in assay [5] it was 113% (inactive); in assay [5] (setting [6]), 124%; in assay [5] (setting [7]), 102%.

Take `CC(=O)NN1C(=O)/C(=C/c2ccc(Br)o2)SC1=S`: the GFP response vs DMSO in assay [1] was 103% (inactive); in assay [1] (setting [6]), 101%; in assay [1] (setting [7]) it was 102%; in assay [3] it was 139% (inactive). The figures for the GFP response relative to DMSO in assay [2], in assay [2] (setting [8]) and in assay [2] (setting [9]) were 128% (inactive), 122% and 126%, respectively. The GFP response, % of DMSO was 111% (inactive) in assay [4], 153% (active) in assay [5], 150% in assay [5] (setting [6]) and 150% in assay [5] (setting [7]).
